Results: ChEMBL document CHEMBL3769315 (J Med Chem, 2016)
In brackets after ≈: the same amount, converted by molar mass.

What was measured:
Hepatocyte = conditions: human, hepatocytes
histamine H1 receptor = histamine H1 receptor (Homo sapiens, UniProt P35367); experiment: in vitro; conditions: PathHunter cells
[1] = Cytotoxicity against human Huh7.5.1 cells assessed as ATP level by luminescence analysis; conditions: huh-7
[2] = AUCinfinity in CD-1 mouse plasma at 50 mg/kg, ip after 24 hrs by UPLC-MS/MS analysis; type: ADME, organism-based; parameters: dose 50 mg/kg, route intraperitoneal, time infinity
HepG2 = experiment: Cytotoxicity against human HepG2 cells assessed as ATP level by luminescence analysis
Hepatitis C virus [3] = experiment: Antiviral activity against HCV genotype 1b pseudoparticle infected in human Huh7.5.1 cells assessed as inhibition of virus entry at 10 uM after 4 hrs by luciferase reporter gene assay; type: functional, Hepacivirus hominis; conditions: Huh-7, 4 h
[4] = Solubility of compound in phosphate buffer at pH 7.4
Murine leukemia virus [5] = experiment: Antiviral activity against Murine leukemia virus pseudoparticle infected in human Huh7.5.1 cells at 10 uM after 4 hrs by luciferase reporter gene assay; type: functional; conditions: Huh-7, 4 h
Hepatitis C virus [6] = experiment: microbe, parasite or virus in culture; type: functional, Hepacivirus hominis; conditions: Huh-7, 48 h
Hepatitis C virus [7] = experiment: Antiviral activity against HCV genotype 2a assessed as inhibition of RNA replication at 10 uM by cell-based replicon assay; type: functional, Hepacivirus hominis
Method in brief: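 GT 2a subgenomic replicon cells were plated at 10^4/well and incubated overnight. They were then treated with compound (10 μM, or 3.2 or 1 μM for some compounds) for 48 h. Luciferase activity was read and expressed as % of DMSO.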

[8] = system: Vesicular stomatitis virus; experiment: Antiviral activity against Vesicular stomatitis virus G pseudoparticle infected in human Huh7.5.1 cells at 10 uM after 4 hrs by luciferase reporter gene assay; type: functional; conditions: Huh-7, 4 h
Hepatitis C virus [9] = experiment: microbe, parasite or virus in culture; type: functional, organism-based, Hepacivirus hominis; conditions: JFH-1, Huh-7.5.1, 48 h
Hepatitis C virus [10] = experiment: Antiviral activity against HCV genotype 1a pseudoparticle infected in human Huh7.5.1 cells assessed as inhibition of virus entry at 10 uM after 4 hrs by luciferase reporter gene assay; type: functional, Hepacivirus hominis; conditions: subtype 1a, Huh-7, 4 h
[11] = AUClast in CD-1 mouse liver at 50 mg/kg, ip after 24 hrs by UPLC-MS/MS analysis; type: ADME, organism-based; parameters: dose 50 mg/kg, time < 24 hr, route intraperitoneal
[12] = Cmax in CD-1 mouse liver at 50 mg/kg, ip after 24 hrs by UPLC-MS/MS analysis; type: ADME, organism-based; parameters: dose 50 mg/kg, route intraperitoneal
Influenza A virus = experiment: microbe, parasite or virus in culture; conditions: H1N1
SARS-CoV = experiment: microbe, parasite or virus in culture; conditions: Severe acute respiratory syndrome-related coronavirus
Tacaribe virus = experiment: microbe, parasite or virus in culture; conditions: Mammarenavirus tacaribeense
Human alphaherpesvirus 1 = experiment: microbe, parasite or virus in culture
Hepatitis C virus [13] = experiment: microbe, parasite or virus in culture
Poliovirus 3 = experiment: microbe, parasite or virus in culture; conditions: Enterovirus C
[14] = system: Respiratory syncytial virus; experiment: microbe, parasite or virus in culture; conditions: human respiratory syncytial virus
Human betaherpesvirus 5 = experiment: microbe, parasite or virus in culture
Dengue virus = experiment: microbe, parasite or virus in culture
Vaccinia virus = experiment: microbe, parasite or virus in culture; conditions: Orthopoxvirus vaccinia
Hepatitis B virus = experiment: microbe, parasite or virus in culture
[15] = system: Venezuelan equine encephalitis virus; experiment: microbe, parasite or virus in culture
Rift Valley fever virus = experiment: microbe, parasite or virus in culture
Liver microsome [16] = experiment: Metabolic stability in rat liver microsomes assessed as half life by LC-MS/MS analysis in presence of NADPH
[17] = Metabolic stability in mouse liver microsomes assessed as half life by LC-MS/MS analysis in presence of NADPH
Liver microsome [18] = experiment: Metabolic stability in human liver microsomes assessed as half life by LC-MS/MS analysis in presence of NADPH
Mus musculus = experiment: Hepatotoxicity in CD-1 mouse serum assessed as ALT level at 10 mg/kg, ip by UPLC-MS/MS analysis; type: toxicity, organism-based; conditions: in vivo
Method in brief: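 ALT was measured in serum from the mouse PK study: male CD-1 mice, single 10 mg/kg i.p. dose in 10% PEG300 / 90% of 30% HP-β-CD, samples from 0.083 to 24 h. A vehicle-only dosing group served as control. Individual mice were plotted, with mean ± SEM.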

Liver = experiment: Half life of compound in CD-1 mouse liver at 10 mg/kg, ip by UPLC-MS/MS analysis; type: ADME, organism-based; conditions: mouse, in vivo
Method in brief: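 Male CD-1 mice (~35 g) got a single i.p. dose of 10 mg/kg, prepared fresh at 2 mg/mL in 10% PEG300 / 90% of 30% HP-β-CD in water. Drug was measured by UPLC-MS/MS. Parameters came from noncompartmental analysis, with AUC by the linear trapezoidal method and liver/plasma ratios taken.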

Hepatitis C virus [19] = experiment: Antiviral activity against HCV genotype 1b pseudoparticle infected in human Huh7.5.1 cells assessed as inhibition of virus entry at 3.2 uM after 4 hrs by luciferase reporter gene assay; type: functional, Hepacivirus hominis; conditions: Huh-7, 4 h
Method in brief: (§1)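 Huh7.5.1 cells seeded at 10^4 cells/well, cultured overnight, then infected for 4 h with pseudoparticles (HCVpp GT 1a or 1b, MLVpp, VSV-Gpp) while compound was present. Cells were washed and cultured 48 h, then a luciferase read-out was taken. Values are expressed as % of DMSO control. Cyclosporin A 10 μM and bafilomycin A1 10 nM were run in parallel.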

[20] = system: Vesicular stomatitis virus; experiment: Antiviral activity against Vesicular stomatitis virus G pseudoparticle infected in human Huh7.5.1 cells at 3.2 uM after 4 hrs by luciferase reporter gene assay; type: functional; conditions: Huh-7, 4 h
Method in brief: as §1

Hepatitis C virus [21] = experiment: Antiviral activity against single rounded infectious HCV infected in human Huh7.5.1 cells assessed as viral level at 3.2 uM after 48 hrs by luciferase reporter gene assay; type: functional, Hepacivirus hominis; conditions: Huh-7, 48 h
Method in brief: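 Huh7.5.1 cells (10^4 cells/well, overnight) were infected with single-round infectious HCV (HCVsc) in the presence of compound. Viral level was measured by luciferase after 48 h and expressed as % of DMSO control. The assay reports inhibition of early stages before assembly.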

in vitro = conditions: human, Huh7.5.1 cells and HepG2 cells
Murine leukemia virus [22] = experiment: Antiviral activity against Murine leukemia virus pseudoparticle infected in human Huh7.5.1 cells at 3.2 uM after 4 hrs by luciferase reporter gene assay; type: functional; conditions: Huh-7, 4 h
Method in brief: as §1

Hepatitis C virus [23] = experiment: Antiviral activity against HCV genotype 2a assessed as inhibition of RNA replication at 3.2 uM by cell-based replicon assay; type: functional, Hepacivirus hominis
Method in brief: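 GT 2a subgenomic HCV replicon cells were seeded at 10^4 cells/well and incubated overnight. They were then exposed to compound for 48 h, and replication was read by luciferase activity. Results are given as % of DMSO control.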

Hepatitis C virus [24] = experiment: Antiviral activity against HCV genotype 1a pseudoparticle infected in human Huh7.5.1 cells assessed as inhibition of virus entry at 3.2 uM after 4 hrs by luciferase reporter gene assay; type: functional, Hepacivirus hominis; conditions: subtype 1a, Huh-7, 4 h
Method in brief: as §1

Chain of histamine H1 receptor (P35367 whole entry): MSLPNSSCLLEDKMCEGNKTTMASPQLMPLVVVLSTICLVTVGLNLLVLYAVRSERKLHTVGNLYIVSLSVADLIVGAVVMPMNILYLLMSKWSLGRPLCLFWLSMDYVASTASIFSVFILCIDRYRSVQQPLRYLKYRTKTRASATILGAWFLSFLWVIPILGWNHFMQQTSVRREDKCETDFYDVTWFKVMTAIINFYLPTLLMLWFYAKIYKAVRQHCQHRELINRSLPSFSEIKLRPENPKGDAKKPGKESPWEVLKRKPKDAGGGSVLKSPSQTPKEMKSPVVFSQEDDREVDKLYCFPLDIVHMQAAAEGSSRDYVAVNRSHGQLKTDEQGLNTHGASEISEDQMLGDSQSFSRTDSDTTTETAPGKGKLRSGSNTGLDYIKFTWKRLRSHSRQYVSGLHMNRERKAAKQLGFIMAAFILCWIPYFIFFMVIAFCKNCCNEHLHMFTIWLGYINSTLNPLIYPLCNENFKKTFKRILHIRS

For `CN1CCN([C@@H](c2ccccc2)c2ccc(Cl)cc2)CC1`, the CC50 (Hepatocyte) was greater than 31600 nM, the inhibition at 2 h, 0.01 µM (histamine H1 receptor) was 49.5% and the CC50 [1] was 33400 nM. The AUC(0-inf) [2] was 48.9 µM·h, the CC50 (HepG2) was 32300 nM and the inhibition at 10 µM (Hepatitis C virus [3]) was 116%. The solubility kinetic [4] was 29.3 µg/mL (≈ 97.4 µM), the inhibition at 10 µM (Murine leukemia virus [5]) was 103% and the inhibition at 10 µM (Hepatitis C virus [6]) was 2.1%. It also gave an inhibition at 10 µM (Hepatitis C virus [7]) of 101%, an inhibition at 10 µM [8] of 120% and an EC50 (Hepatitis C virus [9]) of 240 nM. The inhibition at 10 µM (Hepatitis C virus [10]) was 107%, the AUC(0-t) at 24 h [11] was 1310 µM·h and the Cmax [12] was 436 µM.

For `CCN1CCN([C@@H](c2ccccc2)c2ccc(Cl)cc2)CC1`, the EC50 (Influenza A virus) was no less than 1000 nM, the inhibition at 2 h, 0.01 µM (histamine H1 receptor) was 60.7% and the EC50 (SARS-CoV) was no less than 1000 nM. It also gave a CC50 [1] of 40000 nM, an EC50 (Tacaribe virus) of no less than 1000 nM and an EC50 (Human alphaherpesvirus 1) of no less than 1000 nM. It also gave an EC50 (Hepatitis C virus [13]) of no less than 1000 nM, an EC50 (Poliovirus 3) of no less than 1000 nM and a CC50 (HepG2) of 68900 nM. For the same compound, the solubility kinetic [4] was 12.3 µg/mL (≈ 39.1 µM), the inhibition at 10 µM (Hepatitis C virus [6]) was 2% and the EC50 [14] was no less than 1000 nM. The EC50 (Human betaherpesvirus 5) was no less than 1000 nM, the EC50 (Dengue virus) was no less than 1000 nM and the EC50 (Vaccinia virus) was no less than 1000 nM. For the same compound, the EC50 (Hepatitis B virus) was no less than 1000 nM, the EC50 [15] was no less than 1000 nM and the EC50 (Rift Valley fever virus) was no less than 1000 nM.

`CN1CCN(C(c2ccc(Cl)cc2)c2ccc(Cl)cc2)CC1` gave a t1/2 (Liver microsome [16]) of 26 min, an inhibition at 2 h, 0.01 µM (histamine H1 receptor) of 18.5% and an inhibition at 10 µM (Hepatitis C virus [3]) of 91.9%. The solubility kinetic [4] was greater than 49 µg/mL, the inhibition at 10 µM (Murine leukemia virus [5]) was 116% and the inhibition at 10 µM (Hepatitis C virus [6]) was 12.4%. The t1/2 [17] was 91 min, the inhibition at 10 µM (Hepatitis C virus [7]) was 112% and the t1/2 (Liver microsome [18]) was greater than 120 min. It also gave an inhibition at 10 µM [8] of 119%, an Activity (Mus musculus) of 80 U/L and an inhibition at 10 µM (Hepatitis C virus [10]) of 76.2%. It also gave a t1/2 (Liver) of 510 min.

Compound `NCCOCCN1CCN(C(c2ccccc2)c2ccc(Cl)cc2)CC1` (racemic) has a CC50 (Hepatocyte) of 8980 nM, a t1/2 (Liver microsome [16]) of 12.2 min and an inhibition at 2 h, 0.01 µM (histamine H1 receptor) of 21.5%. It also gave a CC50 [1] of 8180 nM, an inhibition at 3.2 µM (Hepatitis C virus [19]) of 37.2% and a CC50 (HepG2) of 6170 nM. It also gave a solubility kinetic [4] of 44.3 µg/mL (≈ 118 µM), an inhibition at 10 µM (Hepatitis C virus [6]) of 6.9% and a t1/2 [17] of 25 min. The inhibition at 3.2 µM [20] was 93.1%, the inhibition at 3.2 µM (Hepatitis C virus [21]) was 6.9% and the t1/2 (Liver microsome [18]) was 26.3 min. It also gave a selectivity ratio (in vitro) of less than 1.8, an inhibition at 3.2 µM (Murine leukemia virus [22]) of 107% and an EC50 (Hepatitis C virus [9]) of 7.2 nM. It also gave an inhibition at 3.2 µM (Hepatitis C virus [23]) of 149% and an inhibition at 3.2 µM (Hepatitis C virus [24]) of 19.4%.
